{"data": "Results of several laboratories"}
{"Compound": "CN(C)C(=O)c1cc2cnc(Nc3ccc(-c4ccc5c(=O)cc(N6CCOCC6)oc5c4)cc3)nc2n1C1CCCC1", "species": "BALB/c mouse", "medium": "brain", "route": "oral", "dose": "20 mg/kg", "time": "2 h", "notes": "single dose", "concentration": "108 ng/g"}
{"Compound": "NCc1cc2c(cc1F)C(=O)N(C1CCC(=O)NC1=O)C2 (stereo not shown)", "species": "male CD-1 mouse", "medium": "plasma", "route": "oral", "dose": "10 mg/kg", "time": "1 h", "concentration": "81 ng/mL"}
{"Compound": "CC(C)n1ncc2c(C(=O)NCC3(C)CNC3)cc(C3CC3)nc21", "species": "female BALB/c mouse", "medium": "plasma", "route": "intraperitoneal", "dose": "50 mg/kg", "time": "8 h", "concentration": "240 ng/mL"}
{"Compound": "CC(C)(C)S(=O)(=O)c1cc2c(Nc3ccc4scnc4c3)ncnc2cc1OCCOP(=O)(O)O", "species": "BALB/c mouse", "medium": "plasma", "route": "oral", "dose": "10 mg/kg", "time": "2 h", "concentration": "145 ng/mL"}
{"Compound": "Cc1ccc2c(c1)C(=O)[C@]1(O)CCN(c3ccc4nc(C)ccc4c3)C1=N2", "species": "mouse", "medium": "plasma", "route": "intraperitoneal", "dose": "10 mg/kg", "time": "30 min", "concentration": "700 nM"}
{"Compound": "OCc1nc2ccc(NCc3ccc(C(F)(F)F)cc3)cc2[nH]1", "species": "male BALB/c mouse", "medium": "brain", "route": "intravenous", "dose": "1 mg/kg", "time": "6 h", "concentration": "26.1 ng/g"}
{"Compound": "CC1(C)NC(=O)N(c2ccc(F)c(S(C)(=O)=O)c2)C1=O", "species": "male Swiss mouse", "medium": "plasma", "route": "oral", "dose": "100 mg/kg", "time": "48 h", "concentration": "20 ng/mL"}
{"Compound": "CCOC(=O)c1c(NC(=O)CNC(C)C)sc2c1CCCCC2", "species": "male mouse", "medium": "brain", "route": "intraperitoneal", "dose": "100 mg/kg", "time": "30 min", "concentration": "15800 ng/g"}
{"Compound": "Cc1nc2ccc(OCc3ccc(C(F)(F)F)cc3)cc2[nH]1", "species": "male BALB/c mouse", "medium": "brain", "route": "oral", "dose": "10 mg/kg", "time": "72 h", "concentration": "2.7 ng/g"}
{"Compound": "O=C1CCC(N2Cc3cc(C4CCN(Cc5ccccc5)CC4)ccc3C2=O)C(=O)N1 (stereo not shown)", "species": "male CD-1 mouse", "medium": "plasma", "route": "oral", "dose": "3 mg/kg", "time": "1 h", "concentration": "235 ng/mL"}
{"Compound": "CC(C)c1cc(C(=O)NCCN)c2cnn(C(C)C)c2n1", "species": "female BALB/c mouse", "medium": "plasma", "route": "intraperitoneal", "dose": "50 mg/kg", "time": "15 min", "concentration": "2010 ng/mL"}
{"Compound": "O=C1CCC(N2Cc3cc(CO)c(F)cc3C2=O)C(=O)N1 (stereo not shown)", "species": "male CD-1 mouse", "medium": "plasma", "route": "intravenous", "dose": "1 mg/kg", "time": "2 h", "concentration": "8.1 ng/mL"}
{"Compound": "CC1(C)NC(=O)N(c2ccc(F)c(Br)c2)C1=O", "species": "male Swiss mouse", "medium": "plasma", "route": "oral", "dose": "100 mg/kg", "time": "1 h", "concentration": "29700 ng/mL"}
